From ChEMBL document CHEMBL1772983, “Bioactive sesqui- and diterpenoids from the Argentine liverwort Porella chilensis” (2011) come the findings set out here.

In general, inhibition refers to the percentage by which the read-out fell short of the control.

Active and inactive are the calls of the source. The calls are words filed in the database; no cut-off is given here.

Experiment [1] deals with Pseudomonas aeruginosa. In words: Antibacterial activity against Pseudomonas aeruginosa ATCC 27853 assessed as growth inhibition at 5 ug/ml by microplate assay. In kind it is functional. The method, boiled down:
(§1)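 Overnight P. aeruginosa ATCC 27853 culture diluted to 10% (v/v) in LB medium. 190 µL of culture plus 10 µL of 1 or 0.1 mg/mL stock in DMSO–water (1:1), giving 50 or 5 µg/mL. 8 replicates; vehicle-only negative control. Incubated 37 °C, 24 h; growth read as OD600. Mean ± SD, Student's t-test, p ≤ 0.05.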

Experiment [2] relates to Pseudomonas aeruginosa. As to the kind of experiment: Inhibition of quorum sensing activity in Pseudomonas aeruginosa ATCC 27853 assessed as N-acylhomoserin lactones production at 5 ug/ml after 24 hrs by measuring beta-galactosidase activity by spectrophotometry.
Experiment [3] has as its system Pseudomonas aeruginosa. In words: Inhibition of quorum sensing activity in Pseudomonas aeruginosa ATCC 27853 assessed as N-acylhomoserin lactones production at 5 ug/ml after 24 hrs by measuring beta-galactosidase activity by spectrophotometry relative to control. On the set-up: scale not given: the % may be the effect or the level left.
The subject of experiment [4] is Pseudomonas aeruginosa. In words: Induction of Pseudomonas aeruginosa ATCC 27853 biofilm formation at 0.6 uM after 24 hrs using crystal violet staining by spectrophotometry analysis. It counts as functional, organism-based.
The subject of experiment [5] is Pseudomonas aeruginosa. In words: Antibacterial activity against Pseudomonas aeruginosa ATCC 27853 assessed as growth inhibition at 5 to 50 ug/ml after 24 hrs by microplate assay. In kind it is functional, organism-based. An outline of the steps: as §1
Experiment [6] relates to Pseudomonas aeruginosa. In words: Inhibition of quorum sensing activity in Pseudomonas aeruginosa ATCC 27853 assessed as N-acylhomoserin lactones production at 5 to 50 ug/ml after 24 hrs by measuring beta-galactosidase activity by spectrophotometry.
Experiment [7] concerns Pseudomonas aeruginosa. In words: Antibacterial activity against Pseudomonas aeruginosa ATCC 27853 assessed as increase in bacterial growth at 5 to 50 ug/ml by microplate assay. In kind it is functional, organism-based. The method, boiled down: as §1
In experiment [8] the test system is Pseudomonas aeruginosa. In words: Inhibition of Pseudomonas aeruginosa ATCC 27853 biofilm formation at 5 to 50 ug/ml after 24 hrs using crystal violet staining by spectrophotometry analysis. In kind it is functional, organism-based. An outline of the steps:
(§2)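 ATCC 27853 culture diluted to 10% (v/v) in LB and dosed from DMSO–water (1:1) stocks of 1 or 0.1 mg/mL (10 µL into 190 µL), 8 replicates, vehicle control. After 24 h at 37 °C, liquid discarded and wells washed three times with PBS. Stained with 0.1% crystal violet for 20 min, rinsed with water, dye eluted with absolute EtOH, A540 read. Mean ± SD, Student's t-test.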

For experiment [9], the system named is Pseudomonas aeruginosa. In words: Antibacterial activity against Pseudomonas aeruginosa ATCC 27853 assessed as increase in bacterial growth at 50 ug/ml by microplate assay relative to control. It counts as functional. An outline of the steps:
as §1

In experiment [10] the test system is Pseudomonas aeruginosa. In words: Antibacterial activity against Pseudomonas aeruginosa ATCC 27853 assessed as growth inhibition by microplate assay. It counts as functional, organism-based. The method, boiled down:
as §1

In experiment [11] the test system is Pseudomonas aeruginosa. In words: Induction of quorum sensing in Pseudomonas aeruginosa ATCC 27853 assessed as N-acylhomoserin lactones production at 50 ug/ml after 24 hrs by measuring beta-galactosidase activity by spectrophotometry.
Experiment [12] concerns Pseudomonas aeruginosa. In words: Induction of Pseudomonas aeruginosa ATCC 27853 biofilm formation at 50 ug/ml after 24 hrs using crystal violet staining by spectrophotometry analysis relative to control. In kind it is functional. The method, boiled down: as §2
For experiment [13], the system named is Pseudomonas aeruginosa. As to the kind of experiment: Antibacterial activity against Pseudomonas aeruginosa ATCC 27853 assessed as growth inhibition at 50 ug/ml by microplate assay relative to control. It counts as functional. The settings on record: read-out: GI. The method, boiled down:
as §1

The subject of experiment [14] is Pseudomonas aeruginosa. As to the kind of experiment: Inhibition of Pseudomonas aeruginosa ATCC 27853 biofilm formation at 16.4 uM after 24 hrs using crystal violet staining by spectrophotometry analysis relative to control. In kind it is functional. As to conditions: ATCC 27853, 24 h. An outline of the steps:
as §2

For experiment [15], the system named is Pseudomonas aeruginosa. In words: Inhibition of quorum sensing activity in Pseudomonas aeruginosa ATCC 27853 assessed as N-acylhomoserin lactones production at 16.4 uM after 24 hrs by measuring beta-galactosidase activity by spectrophotometry. On the set-up: scale not given: the % may be the effect or the level left.
For experiment [16], the system named is Pseudomonas aeruginosa. As to the kind of experiment: Inhibition of Pseudomonas aeruginosa ATCC 27853 biofilm formation at 5 ug/ml after 24 hrs using crystal violet staining by spectrophotometry analysis relative to control. In kind it is functional. The method, boiled down:
as §2

Experiment [17] relates to Pseudomonas aeruginosa. In words: Inhibition of Pseudomonas aeruginosa ATCC 27853 biofilm formation at 50 ug/ml after 24 hrs using crystal violet staining by spectrophotometry analysis relative to control. The settings on record: ATCC 27853, 24 h.
Experiment [18] relates to Pseudomonas aeruginosa. As to the kind of experiment: Inhibition of Pseudomonas aeruginosa ATCC 27853 biofilm formation at 5 ug/ml after 24 hrs using crystal violet staining by spectrophotometry analysis. In kind it is functional. As to conditions: ATCC 27853, 24 h. The method, boiled down: as §2
Experiment [19] concerns Pseudomonas aeruginosa. In words: Antibacterial activity against Pseudomonas aeruginosa ATCC 27853 assessed as growth inhibition at 5 ug/ml after 24 hrs by microplate assay relative to control. It counts as functional. As to conditions: ATCC 27853, 24 h, read-out: GI. An outline of the steps:
as §1

Consider `CC[C@H]1OC(=O)[C@H](C)[C@@H](O[C@H]2C[C@@](C)(OC)[C@@H](O)[C@H](C)O2)[C@H](C)[C@@H](O[C@@H]2O[C@H](C)C[C@H](N(C)C)[C@H]2O)[C@](C)(O)C[C@@H](C)CN(C)[C@H](C)[C@@H](O)[C@]1(C)O`, for which, in the experiment with Pseudomonas aeruginosa [1], the “growth inhibition (GI)” value was “inactive”. In the experiment with Pseudomonas aeruginosa [2], the inhibition was determined as 76%. Moreover, the Activity in the experiment with Pseudomonas aeruginosa [3] was 76%.

In the case of `COC(=O)[C@@]12Cc3occc3C(=O)[C@]1(C)CC[C@H]2C`, the biofilm induction entry in the experiment on Pseudomonas aeruginosa [4] is “inactive”. Also, in the experiment with Pseudomonas aeruginosa [5], the “growth inhibition (GI)” value was “inactive”. Further, the inhibition entry with Pseudomonas aeruginosa [6] is “inactive”. Further, in the experiment on Pseudomonas aeruginosa [7], the outcome was Active.

On to `C[C@@H]1CC[C@@]2(C)C(=O)c3ccoc3C[C@@]12C`, for which the biofilm induction entry with Pseudomonas aeruginosa [4] was “inactive”. Moreover, the inhibition entry in the experiment on Pseudomonas aeruginosa [8] and with Pseudomonas aeruginosa [6] was “Active” in each case. In addition, the “growth inhibition (GI)” value in the experiment with Pseudomonas aeruginosa [5] is “Active”. Moreover, in the experiment on Pseudomonas aeruginosa [7], the result was Active.

As for `CC1=CC(=O)[C@@H]2[C@@H](C)CC[C@H]3[C@@H](C(C)C)CC[C@]3(C)C[C@@]12O`, the biofilm induction result in the experiment with Pseudomonas aeruginosa [4] was “inactive”. The figures for the Activity in the experiment on Pseudomonas aeruginosa [9] and with Pseudomonas aeruginosa [12] were 15% and 95%, respectively. The “growth inhibition (GI)” value in the experiment with Pseudomonas aeruginosa [10] was “Dose-dependent effect”. The outcome with Pseudomonas aeruginosa [11] was Active.

For `CC(C)[C@H]1CC[C@]2(C)CC3=C(C(=O)C[C@@]3(C)O)[C@@H](C)CC[C@@H]12`, in the experiment on Pseudomonas aeruginosa [4], the biofilm induction entry is “inactive”. Further, the outcome in the experiment with Pseudomonas aeruginosa [11] was Active. The same compound registered an Activity in the experiment on Pseudomonas aeruginosa [12] of 93%.

Turning to `CC(C)[C@H]1CC[C@]2(C)C[C@]3(O)C(=CC(=O)[C@H]3C)[C@@H](C)CC[C@@H]12` [ANADENSIN], the biofilm induction result in the experiment with Pseudomonas aeruginosa [4] is “inactive”. Also, the inhibition of growth at 50 µg/mL in the experiment with Pseudomonas aeruginosa [13] was found to be 16%. Further, the inhibition entry with Pseudomonas aeruginosa [8] and with Pseudomonas aeruginosa [6] was “Active” in each case. Besides, in the experiment on Pseudomonas aeruginosa [5], the “growth inhibition (GI)” value was “Active”. In addition, the “growth inhibition (GI)” value with Pseudomonas aeruginosa [10] was “Dose-dependent effect”. For the same compound, 16.4 µM produced 47% inhibition with Pseudomonas aeruginosa [14].

In the case of `C=C1CC[C@H]2[C@@H]([C@@H]3[C@@H]1CC[C@@]3(C)O)C2(C)C`, the “growth inhibition (GI)” value with Pseudomonas aeruginosa [1] was “Active”. Besides, in the experiment on Pseudomonas aeruginosa [4], the biofilm induction entry is “inactive”. In the experiment with Pseudomonas aeruginosa [15], the Activity was 33%. In addition, the inhibition entry in the experiment on Pseudomonas aeruginosa [8] and with Pseudomonas aeruginosa [16] was “Active” in each case. The inhibition with Pseudomonas aeruginosa [6] was 33%. In the experiment with Pseudomonas aeruginosa [14], this compound had an inhibition at 16.4 µM of 41%.

Take `CC1=C2C[C@@]3(C)CC[C@H](C(C)C)[C@@H]3CC[C@H](C)[C@]2(O)CC1=O` [FUSICOAURITONE]: in the experiment on Pseudomonas aeruginosa [4], the biofilm induction entry was “inactive”. Besides, in the experiment with Pseudomonas aeruginosa [13], the inhibition of growth at 50 µg/mL was found to be 25%. In addition, in the experiment with Pseudomonas aeruginosa [10], the “growth inhibition (GI)” value was “Dose-dependent effect”. Further, in the experiment with Pseudomonas aeruginosa [11], the result was Active. This compound also gave an Activity with Pseudomonas aeruginosa [12] of 105%.

With `CC(=O)OC[C@@]12Cc3occc3C(=O)[C@]1(C)CC[C@H]2C` [NORPINGUISONE ACETATE], the biofilm induction result with Pseudomonas aeruginosa [4] is “inactive”. In the experiment on Pseudomonas aeruginosa [17], the inhibition at 50 µg/mL was found to be 27%. Also, the inhibition at 5 µg/mL with Pseudomonas aeruginosa [16] (ATCC 27853, 24 h) is 20%. For the same compound, in the experiment on Pseudomonas aeruginosa [7], the result was Active.

Consider `C=CC1(O)CC[C@@]2(C)[C@H](C)CC[C@@]2(C)[C@@H]1C` (stereo not given in full), for which the biofilm induction entry with Pseudomonas aeruginosa [4] is “inactive”. For the same compound, the inhibition entry with Pseudomonas aeruginosa [8] and in the experiment on Pseudomonas aeruginosa [6] was “Active” each time. The “growth inhibition (GI)” value with Pseudomonas aeruginosa [5] is “Active”. Also, the outcome in the experiment with Pseudomonas aeruginosa [7] was Active.

In the case of `O=C(O)c1cn(C2CC2)c2cc(N3CCNCC3)c(F)cc2c1=O` [CIPROFLOXACIN], the inhibition of growth at 5 µg/mL in the experiment with Pseudomonas aeruginosa [1] (read-out: GI) was 73%. Moreover, the inhibition at 5 µg/mL in the experiment with Pseudomonas aeruginosa [18] is 51%.

Turning to `CC1(C)[C@@H]2[C@@H]3[C@H](CC[C@@]3(C)O)[C@@](C)(O)CC[C@@H]21`, in the experiment on Pseudomonas aeruginosa [4], the biofilm induction result was “inactive”. For the same compound, the inhibition entry with Pseudomonas aeruginosa [8] was “Active”. Further, the inhibition of growth at 5 µg/mL with Pseudomonas aeruginosa [19] worked out at 24%. For the same compound, in the experiment on Pseudomonas aeruginosa [6], the inhibition is 80%. Further, in the experiment on Pseudomonas aeruginosa [14], the inhibition at 16.4 µM was 37%.
